The list is not random: actives were taken first. Their share in the collection is about 2.9%.
PglD DTNB – C. jejuni PglD acetyltransferase inhibitors, primary screen, biochemical, DTNB colorimetric, single point; UDP-N-acetylbacillosamine N-acetyltransferase PglD (Campylobacter jejuni); purified PglD enzyme, DTNB colorimetric CoA detection; inhibition, % at 12.5 µM; 360,000 tested, 0.098% active; AID 602405, 2012; in the data active = inhibition above about 16%, passing the limit was not always enough
PGC1a acetyl inh – inhibitors of PGC1a acetylation signal, primary screen, cell-based, U2OS, AlphaScreen, inhibitor mode. AlphaScreen anti-acetyl-lysine; with virally co-expressed GCN5 acetyltransferase. inhibition, % at 15.6 µM. 350,000 tested, 0.17% active. AID 651687, 2012;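 active = every replicate shows inhibition of at least 40%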;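 also: 0% = neutral control wells and 100% = positive control wells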
rRNA inh HTS – reduced GFP signal of wild-type E. coli, primary screen, bacterial rRNA inhibitor project, GFP/RFP fluorescence, OD600, single point; GFP signal change (wild-type ribosome), % (no concentration beside the values); E. coli WT GFP vs humanized-ribosome RFP mutants, 24 h; hits give low values; DMSO median 0, no signal -100; 350,000 tested, 1.6% active; AID 720706, 2013;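 active = significant combined selectivity score with lowered wild-type GFP, culture density cut under 30%, mutant RFP and density less affected; inactive = any of these conditions unmet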
FGF22 binding – binders of human FGF22 protein, primary screen, FGF22 synaptogenesis inhibitor project, biophysical, thermal shift, single point. Fibroblast growth factor 22 (Homo sapiens), Q9HCT0. recombinant FGF22 thermal shift, SYPRO orange fluorescence; percent of sucrose octasulfate shift, DMSO zero. activity (Tm shift, normalised), % at 9.99 µM. 340,000 tested, 1.5% active. AID 651658, 2012;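 active = mean Tm shift, scaled 0 neutral to 100 positive control, at about 1.3% or above, every replicate too, limit read from the data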
Target sequence (Q9HCT0 whole entry, looked up): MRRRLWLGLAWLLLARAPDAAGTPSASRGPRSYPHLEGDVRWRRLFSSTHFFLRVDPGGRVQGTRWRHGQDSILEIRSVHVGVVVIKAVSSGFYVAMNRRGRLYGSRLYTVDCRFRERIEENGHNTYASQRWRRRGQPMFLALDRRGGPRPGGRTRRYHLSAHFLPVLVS
Cneo AK release – Cryptococcus neoformans cell lysis inducers, primary screen, AK release luminescence, single concentration. C. neoformans lysis, adenylate kinase release luminescence, 4 h; normalised: neutral wells 0, clomiphene wells 100. lysis activity, % at 15 µM. 360,000 tested, 0.2% active;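 active = mean lysis activity across replicates of at least 80%, whatever share of replicates individually reach that level; inactive = mean lysis activity below 80%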
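Assay system: C. neoformans cells. Amount: yeast cell density of 5 × 10^6 cells/mL. Technique: AK luminescence. Buffer or medium: YPD. Times: static 4 h at 37 °C with compound, 1 h detection. Dosing: single-point compound dose. Read-out: lysis from increased AK signal.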
Vif imaging – HIV Vif self-association inhibitors, primary screen, imaging, HEK293T, single point | HEK293T cells, Vif self-association by quenched fluorescence, 24 h | inhibition, % at 7.49 µM | 340,000 tested, 0.35% active | AID 602346, 2012; in the data active = inhibition above about 50%, passing the limit was not always enough
An asterisk follows results filed as active; u = inconclusive; x = no result given.

SMILES | PglD DTNB | PGC1a acetyl inh | rRNA inh HTS | FGF22 binding | Cneo AK release | Vif imaging
Cc1cc(C)cc(NC(=S)NCc2ccncc2)c1 | x | 4.9 | -0.6 | 43.8* | x | 12.2
CN(C[C@H]1N[C@@H](CO)[C@H]1c1ccc(-c2cccc(F)c2)cc1)S(C)(=O)=O | 3.3 | 19.8 | 0.4 | 0.2 | 98.9* | x
CC(=O)/C(=N/Nc1ccc([N+](=O)[O-])cc1)N1CCCc2ccccc21 | -17.0 | -2.8 | 13.6 | -0.1 | 1.9 | 1.1
N#Cc1nc(-c2ccccc2)oc1NCCCn1ccnc1 | -2.9 | 7.8 | 1.7 | 43.1* | 1.4 | -3.7
Cc1ccccc1CN1C(=O)c2ccccc2Sc2ccc(C(=O)O)cc21 | 18.4 | 0.4 | -34.5* | x | -1.4 | 7.9
CCc1nnc(NC(=O)c2cc(OC)c(OC)cc2[N+](=O)[O-])s1 | x | x | -1.4 | -0.1 | x | 11.0
COCCn1nnnc1C(c1cccc(OC)c1OC)N1CCN(C(=O)c2ccco2)CC1 (stereo not drawn) | 3.7 | 18.9 | 8.3 | 0.2 | 2.7 | 4.6
COc1cccc(CN(C)C(=O)c2cc(-c3ccc(OC)c(OC)c3)nc3ccccc23)c1 | -0.2 | -0.7 | -7.2 | -0.7 | -0.1 | 1.5
Cc1cc(=O)n(C)c(=O)n1CCCCOc1cccc([N+](=O)[O-])c1 | x | -1.3 | x | 43.6* | x | -3.5
CN1CCC(=NNC(=O)c2cn(-c3ccccc3)nc2-c2ccccc2)CC1 | -4.2 | x | 3.4 | 43.2* | 0.4 | -1.6
Cc1ccc(-c2cn3cccnc3n2)cc1 | 0.5 | -1.7 | 12.1 | 0.0 | -3.3 | -2.8
COc1ccc(C)cc1NC(=S)NNC(=O)c1c(Br)cnn1C | x | -7.1 | -18.4 | 44.2* | x | 1.8
Cc1cc(NS(=O)(=O)c2ccc(NC(=O)c3c(F)c(F)c(F)c(F)c3F)cc2)nc(C)n1 | 0.1 | 0.0 | 1.0 | -0.2 | -0.3 | -21.3
CCCNC(=O)N1[C@@H](CO)[C@@H](c2ccc(-c3ccccc3)cc2)[C@@H]1CNC(C)=O | 4.4 | 6.8 | -6.4 | x | 87.6* | x
Cc1nnc(NC(=O)CSc2nc3ccccc3[nH]2)s1 | x | x | 0.1 | 0.2 | x | 0.0
COc1cc(C(C)=O)ccc1OCc1cn(CC(=O)c2ccc(O)cc2)nn1 | -0.9 | x | 1.4 | 0.1 | 10.7 | -13.7
CO[C@H](CN(C)C(=O)c1ccccc1F)[C@H](C)CN([C@H](C)CO)S(=O)(=O)c1ccc(C)cc1 | 0.8 | -0.5 | -2.6 | 0.1 | 2.7 | x
CCCn1c(N)c(N(CCOC)C(=O)/C=C/c2ccc(C(=O)OC)cc2)c(=O)[nH]c1=O | x | x | 8.6 | 42.9* | x | -0.3
Cc1noc(C)c1S(=O)(=O)Nc1ccc2c(c1)C(=O)N([C@H](C)CO)C[C@H](C)[C@H](CN(C)C(=O)CCCN(C)C)OCCCC[C@H](C)O2 | -5.3 | -5.9 | 2.1 | 0.1 | -8.6 | x
O=C1C2C3C=CC(C4CC34)C2C(=O)N1/N=C/c1ccc([N+](=O)[O-])s1 (stereo not drawn) | x | x | 14.4 | 0.5 | x | 1.6
O=C(Cc1ccccc1)N[C@H]1C=C[C@@H](CC(=O)N2CCCCC2)O[C@@H]1CO | 6.4 | -4.7 | 1.8 | 0.5 | -0.4 | x
CN1C(=O)c2cc(NC(=O)c3cccs3)ccc2OC[C@H]2O[C@@H](CC(=O)Nc3ccc4c(c3)COC4)CC[C@@H]21 | x | 0.4 | 1.4 | 0.2 | x | x
Cc1c(C(=O)NCCSCc2ccc(F)cc2)cnn1-c1ccc(Cl)cc1 | 6.3 | 4.0 | -38.0* | -0.1 | 0.8 | -8.6
CC(C)NC(=O)C12CC3CC(C1)CC(C(=O)NC(C)C)(C3)C2 | -6.0 | x | x | 43.9* | 0.2 | -12.4
O=C(c1cc(-c2ccccc2)nc2ccccc12)N1N=C(C(F)F)CC1(O)C(F)F (stereo not drawn) | 6.3 | u | -53.6 | -0.1 | -1.8 | 6.4
SMILES | PglD DTNB | PGC1a acetyl inh | rRNA inh HTS | FGF22 binding | Cneo AK release | Vif imaging
O=C(/C=C/c1ccccc1)Nc1cc(C(=O)O)cc(C(=O)O)c1 | 2.9 | -0.1 | 18.8 | 1.1 | -0.3 | -2.6
CN1CCN(c2ccc(NC(=O)c3sc4ccccc4c3Cl)cc2)CC1 | 0.4 | -18.4 | -25.0* | 0.2 | 12.2 | -4.6
COc1cc2c(c(OC)c1OC)C(=O)C(=Cc1ccccc1)O2 | 0.4 | -10.0 | -28.6* | -0.3 | -1.2 | 2.2
O=S(=O)(c1cccc(-c2csc(N/N=C/c3ccco3)n2)c1)N1CCOCC1 | 6.5 | -7.0 | -23.3* | -0.1 | -0.3 | 3.3
CC(C)N(C(=O)[C@H]1C[C@H](CC(=O)NCCN2CCOCC2)C(=O)N2CCc3c([nH]c4cc(CCC(=O)N(C)C)ccc34)[C@]12C)C(C)C | -1.4 | x | 4.1 | -0.2 | -0.8 | 103.1*
O=C(O)C[C@H]1C[C@@H]2c3cc(NC(=O)Nc4ccccc4F)ccc3O[C@@H]2[C@H](CO)O1 | 1.7 | 9.1 | 2.1 | 0.0 | 1.8 | x
CCC(=O)N1CC2(C1)CN(C(=O)CN1CCOCC1)[C@@H](CO)c1[nH]c3cc(OC)ccc3c12 | x | x | 3.9 | x | x | x
CC1CCCC(NC(=O)CCN2C(=O)COc3ccccc32)C1C (stereo not drawn) | -0.2 | -4.9 | 3.0 | 0.1 | 0.4 | 50.2*
OC[C@H]1[C@@H](c2ccc(-c3ccncc3)cc2)[C@@H]2CN(Cc3ccccn3)CCCCN12 | -1.8 | 1.1 | 4.9 | x | -2.1 | x
COc1ccc(-c2ccc(C#N)c(SCC(=O)NC3CC3)n2)cc1OC | x | x | 0.1 | 0.0 | x | 78.5*
COC(=O)C1CC(O)CN1C(=O)Nc1ccccc1 (stereo not drawn) | x | x | 16.4 | 43.3* | x | 3.1
CO[C@@H]1CN(C)C(=O)c2ccc(NC(=O)NC(C)C)cc2OC[C@H](C)N(C(=O)CC2CC2)C[C@@H]1C | 2.8 | -10.8 | 0.8 | 0.0 | -1.8 | x
O=[N+]([O-])c1ccccc1CNC(Cc1ccccc1)c1ccccc1 (stereo not drawn) | 0.2 | -10.4 | -30.1* | 0.2 | 1.4 | 5.9
C[C@@H]1CN([C@@H](C)CO)C(=O)c2cccc(NC(=O)c3nc4ccccc4s3)c2O[C@@H]1CN(C)Cc1ccc(Oc2ccccc2)cc1 | 11.1 | 18.0 | 3.4 | -0.3 | 5.6 | x
COc1ccc(C2SCC(=O)N2CC23CC4CC(CC(C4)C2)C3)cc1 (stereo not drawn) | -9.7 | -12.3 | -24.9* | 0.2 | 1.7 | -8.1
CS(=O)(=O)N1C[C@H](O)COC[C@@H]2O[C@@H](CC(=O)NCc3ccc(-c4ccccc4)cc3)CC[C@H]21 | 2.0 | 5.4 | -0.5 | 0.1 | -2.1 | x
S=C(NC1CCCC1)NC1CCCC1 | x | 3.9 | 11.5 | -0.2 | x | 53.0*
CCOc1ccccc1Nc1nnc(C)c(=O)[nH]1 | x | 4.1 | x | x | x | -8.1
CC(NC(=O)COC(=O)c1cc(Cl)nc(Cl)c1)c1ccccc1 (stereo not drawn) | 1.1 | x | 13.9 | 43.4* | 1.1 | 10.0

High-throughput results as filed in PubChem.
